Laboratory results from ChEMBL document CHEMBL4480378, “Amide linked redox-active naphthoquinones for the treatment of mitochondrial dysfunction” (2019).
Calls of active or inactive are those of the source. The calls are words filed in the database; no cut-off is given here.

Experiments:
HepG2 [1] = test: Cytoprotection against rotenone-induced mitochondrial dysfunction in human HepG2 cells assessed as acute ATP rescue at 10 uM co-treated with rotenone for 1 hr by luciferase-based assay relative to control; format: functional
Procedure, shortened: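 HepG2 cells, 15 000 per well, attached overnight; after 24 h co-incubated with quinone (10 µM) and rotenone (10 µM) for 1 hour in glucose-free growth media. ATP then measured immediately by luciferase reaction, expressed as percentage of untreated (no rotenone) control.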

[2] = Ratio of IC50 for cytotoxicity against rat RGC5 cells to IC50 for cytotoxicity against human HepG2 cells
HepG2 [3] = test: Cytoprotection against rotenone-induced mitochondrial dysfunction in human HepG2 cells assessed as increase in cell viability by measuring ATP levels at 10 uM preincubated for 48 hrs followed by rotenone-induction and measured after 24 hrs by luciferase-based assay; format: functional
Procedure, shortened: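 5000 HepG2 cells per well preincubated with quinone (10 µM) for 2 days, then challenged with rotenone (1 µM) for 6 hours in HBSS. Post-incubated with quinone alone in HBSS for a further 24 h. Viability read as ATP content by luciferase reaction, as percentage of untreated (no rotenone) control. 3 independent experiments, n = 6 wells each; error bars SD.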

Rattus norvegicus = species on record: Rattus norvegicus; test: Cytoprotection against rotenone-induced mitochondrial dysfunction in rat RGC5 cells assessed as increase in cell viability by measuring ATP levels at 10 uM preincubated for 48 hrs followed by rotenone-induction and measured after 24 hrs by luciferase-based assay; format: functional
[4] = Electrochemical behavior of the compound assessed as redox potential (Eox) corrected toward saturated calomel reference electrode by cyclic voltammetry
[5] = Electrochemical behavior of the compound assessed as redox potential (Ered) corrected toward saturated calomel reference electrode by cyclic voltammetry

CCCCCCOC(=O)CCCC1=C(C)C(=O)c2ccccc2C1=O
Activity (HepG2 [1]): <30%
Ratio IC50 [2]: 2

CC1=C(CCCCCC(=O)O)C(=O)c2ccccc2C1=O
Activity (HepG2 [3]): Active
Activity (HepG2 [1]): 60 - 90%

CC1=C(CC(C)(O)C(F)(F)F)C(=O)c2ccccc2C1=O (stereo unspecified)
Activity (HepG2 [1]): 60 - 90%

CC1=C(CCCC(=O)NCC(=O)OC(C)(C)C)C(=O)c2ccccc2C1=O
Activity (HepG2 [3]): 90 - 100%

CC1=C(CCCC(=O)N[C@@H](Cc2ccc(O)cc2)C(=O)OC(C)(C)C)C(=O)c2ccccc2C1=O
Activity (HepG2 [3]): inactive
Activity (HepG2 [1]): 90%

CC1=C(CC[C@@H](C)[C@H]2CC[C@H]3[C@@H]4CC[C@@H]5C[C@H](O)CC[C@]5(C)[C@H]4C[C@H](O)[C@]23C)C(=O)c2ccccc2C1=O
Ratio IC50 [2]: 2

CC1=C(CCCC(=O)N[C@@H](Cc2ccccc2)C(=O)O)C(=O)c2ccccc2C1=O
Activity (HepG2 [3]): 90 - 100%
Activity (HepG2 [1]): 5 - 70%

CC1=C(CCCCCCCCC2CO2)C(=O)c2ccccc2C1=O (stereo unspecified)
Activity (HepG2 [1]): 60 - 90%
Ratio IC50 [2]: 2

CC1=C(CCCc2ccccc2)C(=O)c2ccccc2C1=O
Ratio IC50 [2]: 2

COc1ccc(CC2=C(C)C(=O)c3ccccc3C2=O)cc1OC
Activity (HepG2 [1]): 60 - 90%
Ratio IC50 [2]: 2

CCCCOC(=O)CCCC1=C(C)C(=O)c2ccccc2C1=O
Activity (HepG2 [1]): <30%
Ratio IC50 [2]: 2

CC1=C(CCCC(=O)N[C@@H](Cc2ccccc2)C(=O)OC(C)(C)C)C(=O)c2ccccc2C1=O
Activity (HepG2 [3]): 90 - 100%

CC1=C(CCCCC(=O)O)C(=O)c2ccccc2C1=O
Activity (HepG2 [3]): Active
Activity (HepG2 [1]): 60 - 90%

CC(=O)CCC1=C(C)C(=O)c2ccccc2C1=O
Activity (Rattus norvegicus): Active
Activity (HepG2 [3]): Active
Activity (HepG2 [1]): 60 - 90%
Ratio IC50 [2]: 2

C=CCCCCCCCCC1=C(C)C(=O)c2ccccc2C1=O
Activity (HepG2 [1]): 60 - 90%
Ratio IC50 [2]: 2

COC(=O)[C@H](Cc1ccccc1)NC(=O)CCCC1=C(C)C(=O)c2ccccc2C1=O
Activity (HepG2 [3]): 90 - 100%

CC1=C(CCC(C)O)C(=O)c2ccccc2C1=O (stereo unspecified)
Activity (Rattus norvegicus): Active
Activity (HepG2 [3]): Active
Activity (HepG2 [1]): 60 - 90%
Ratio IC50 [2]: 2

CCCCCCCC1=C(C)C(=O)c2ccccc2C1=O
Activity (Rattus norvegicus): Active
Activity (HepG2 [3]): Active
Activity (HepG2 [1]): 60 - 90%
Ratio IC50 [2]: 2

CC1=C(CCCC(=O)N[C@@H](CC(C)C)C(=O)OC(C)(C)C)C(=O)c2ccccc2C1=O
Activity (HepG2 [3]): inactive
Activity (HepG2 [1]): 90%

CC1=C(CC2CCC(=O)O2)C(=O)c2ccccc2C1=O (stereo unspecified)
Activity (HepG2 [1]): 60 - 90%
Ratio IC50 [2]: 2

CC1=C(CCCC(=O)N[C@H](CO)Cc2ccccc2)C(=O)c2ccccc2C1=O
Activity (HepG2 [3]): 100%
Activity (HepG2 [1]): 100%

CC1=C(CCC(C)C)C(=O)c2ccccc2C1=O
Ratio IC50 [2]: 2

CC1=C(CCC(=O)O)C(=O)c2ccccc2C1=O
Activity (HepG2 [3]): Active
Activity (HepG2 [1]): 60 - 90%
Ratio IC50 [2]: 2

CCCCCCCCC1=C(C)C(=O)c2ccccc2C1=O
Activity (Rattus norvegicus): Active
Activity (HepG2 [3]): Active
Activity (HepG2 [1]): 60 - 90%
Ratio IC50 [2]: 2

CC1=C(CCC(F)(F)F)C(=O)c2ccccc2C1=O
Activity (HepG2 [1]): 60 - 90%

CC1=C(CCCC(=O)N2CCC[C@H]2C(=O)OC(C)(C)C)C(=O)c2ccccc2C1=O
Activity (HepG2 [3]): 90 - 100%

CCOC(=O)CCCC1=C(C)C(=O)c2ccccc2C1=O
Activity (HepG2 [1]): <30%
Ratio IC50 [2]: 2

CC1=C(CCCC(=O)N[C@@H](Cc2ccc(OC(=O)CCCC3=C(C)C(=O)c4ccccc4C3=O)cc2)C(=O)OC(C)(C)C)C(=O)c2ccccc2C1=O
Activity (HepG2 [3]): 90 - 100%

CC1=C(CCC2CCCC2)C(=O)c2ccccc2C1=O
Activity (HepG2 [1]): 60 - 90%
Ratio IC50 [2]: 2

CC1=C(CCCC(=O)NCCc2c[nH]c3ccccc23)C(=O)c2ccccc2C1=O
Activity (HepG2 [3]): 100%
Activity (HepG2 [1]): 100%

COC(=O)[C@H](NC(=O)CCCC1=C(C)C(=O)c2ccccc2C1=O)c1ccccc1
Activity (HepG2 [3]): 90 - 100%

CCC[C@H](NC(=O)CCCC1=C(C)C(=O)c2ccccc2C1=O)C(=O)OC(C)(C)C
Activity (HepG2 [3]): 90 - 100%

COC1=C(OC)C(=O)C(CCCCCCCCCCO)=C(C)C1=O [IDEBENONE]
Activity [4]: -0.637 V
Activity [5]: -0.714 V
Activity (HepG2 [1]): 60 - 90%

COc1ccc(CCNC(=O)CCCC2=C(C)C(=O)c3ccccc3C2=O)cc1OC
Activity (HepG2 [3]): 100%
Activity (HepG2 [1]): 100%

C=CCCC1=C(C)C(=O)c2ccccc2C1=O
Activity (HepG2 [1]): 60 - 90%
Ratio IC50 [2]: 2

CCCCCCCCCCC1=C(C)C(=O)c2ccccc2C1=O
Activity (Rattus norvegicus): inactive
Activity (HepG2 [3]): inactive
Ratio IC50 [2]: 2

CCCCCCCC/C=C\CCCCCCCC1=C(C)C(=O)c2ccccc2C1=O
Ratio IC50 [2]: 2

CCOC(=O)CCC1=C(C)C(=O)c2ccccc2C1=O
Activity (Rattus norvegicus): Active
Activity (HepG2 [3]): inactive
Activity (HepG2 [1]): <30%
Ratio IC50 [2]: 2

CC1=C(CCCC(=O)NCCc2ccc(O)cc2)C(=O)c2ccccc2C1=O
Activity (HepG2 [3]): 100%
Activity (HepG2 [1]): 100%

CC1=C(CCCC(=O)N[C@@H](CC(C)C)C(=O)O)C(=O)c2ccccc2C1=O
Activity (HepG2 [1]): 5 - 70%

CCCCCCC1=C(C)C(=O)c2ccccc2C1=O
Activity (Rattus norvegicus): Active
Activity (HepG2 [3]): Active
Activity (HepG2 [1]): 60 - 90%
Ratio IC50 [2]: 2

CC1=C(CCCCCCCCCCO)C(=O)c2ccccc2C1=O
Activity [4]: -0.768 V
Activity (Rattus norvegicus): Active
Activity [5]: -0.845 V
Activity (HepG2 [3]): Active
Ratio IC50 [2]: 2

CC1=C(CCCC(=O)N2CCC[C@H]2C(=O)O)C(=O)c2ccccc2C1=O
Activity (HepG2 [1]): 5 - 70%

COC(=O)[C@@H](NC(=O)CCCC1=C(C)C(=O)c2ccccc2C1=O)c1ccccc1
Activity (HepG2 [3]): 90 - 100%

CCCCOC(=O)CCC1=C(C)C(=O)c2ccccc2C1=O
Activity (HepG2 [1]): <30%
Ratio IC50 [2]: 2

CCCCCCOC(=O)CCC1=C(C)C(=O)c2ccccc2C1=O
Activity (HepG2 [1]): <30%
Ratio IC50 [2]: 2

CC1=C(CC(C)CCCC(C)C)C(=O)c2ccccc2C1=O (stereo unspecified)
Activity (HepG2 [1]): 60 - 90%
Ratio IC50 [2]: 2
